Assay results from ChEMBL document CHEMBL4480411, “Discovery of Second Generation RORγ Inhibitors Composed of an Azole Scaffold” (J Med Chem, 2019).
Calls of active or inactive are those of the source. The calls are words filed in the database; no cut-off is given here.

How the values were obtained:
[1] = molecular target: T1, Nuclear receptor ROR-gamma (Homo sapiens, UniProt P51449); assay: Inhibition of human GAL4-fused RORgamma LBD transcriptional activity expressed in CHOK1 cells after 2 days by luciferase reporter gene assay; format: cell-based
T1 sequence (P51449 whole entry): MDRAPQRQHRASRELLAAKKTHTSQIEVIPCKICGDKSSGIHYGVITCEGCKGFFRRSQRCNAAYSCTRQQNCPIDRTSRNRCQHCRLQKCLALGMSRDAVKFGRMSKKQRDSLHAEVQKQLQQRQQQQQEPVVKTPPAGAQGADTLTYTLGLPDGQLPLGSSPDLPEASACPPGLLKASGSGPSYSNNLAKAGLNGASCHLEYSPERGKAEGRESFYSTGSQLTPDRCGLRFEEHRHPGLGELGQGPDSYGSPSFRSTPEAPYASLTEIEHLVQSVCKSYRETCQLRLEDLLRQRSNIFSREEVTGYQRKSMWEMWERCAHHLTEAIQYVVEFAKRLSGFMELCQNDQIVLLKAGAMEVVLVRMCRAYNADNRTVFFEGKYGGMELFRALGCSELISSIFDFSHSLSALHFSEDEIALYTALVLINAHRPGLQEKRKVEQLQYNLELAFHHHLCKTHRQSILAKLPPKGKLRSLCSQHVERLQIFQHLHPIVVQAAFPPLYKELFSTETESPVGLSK

[2] = system: Mus musculus; assay: Anti-inflammatory activity in orally dosed C57BL/6 mouse model of MOG (35 to 55 residues)/pertussis toxin/anti-CD3 antibody-induced experimental allergic encephalomyelitis assessed as inhibition of IL17 production measured 8 hrs after post dose by ELISA; format: functional
Method in brief: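 Female C57BL/6 mice immunized subcutaneously at two back sites (75 μg MOG35–55 per site; peptide at 3 mg/mL in D-PBS emulsified 1:1 with complete Freund's adjuvant), plus intraperitoneal pertussis toxin 0.2 μg on days 1 and 3. Day 5: anti-CD3 1 μg i.v. Oral dosing 3 h or 8 h before anti-CD3, 5 mice/group. Blood taken 2 h post-anti-CD3; plasma IL-17A measured by ELISA.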

[3] = system: Mus musculus; assay: Anti-inflammatory activity in C57BL/6 mouse model of IL23-induced dermatitis assessed as inhibition of ear swelling at 3 to 30 mg/kg, po administered once daily from day 1 to 11 and measured on days 1, 5, 8, 10, 12 post dose; format: functional, organism-based
Method in brief: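 IL-23 dermatitis: 250 ng recombinant mouse IL-23 in 20 μL PBS with 0.1% BSA injected intradermally into left ear of anesthetized mice on days 1, 3, 5, 8 and 10. Oral dosing at 3 and 30 mg/kg (vehicle 0.5% MC, 10 mL/kg) daily days 1–11. Left ear thickness measured by digital gauge on days 1, 5, 8, 10, 12; change from day 1 baseline.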

[4] = molecular target: T2, Nuclear receptor ROR-alpha (Homo sapiens, UniProt P35398); assay: Inhibition of GAL4-fused human RORalpha transcriptional activity expressed in CHOK1 cells after 2 days by luciferase reporter gene assay; format: cell-based
T2 sequence (P35398 whole entry): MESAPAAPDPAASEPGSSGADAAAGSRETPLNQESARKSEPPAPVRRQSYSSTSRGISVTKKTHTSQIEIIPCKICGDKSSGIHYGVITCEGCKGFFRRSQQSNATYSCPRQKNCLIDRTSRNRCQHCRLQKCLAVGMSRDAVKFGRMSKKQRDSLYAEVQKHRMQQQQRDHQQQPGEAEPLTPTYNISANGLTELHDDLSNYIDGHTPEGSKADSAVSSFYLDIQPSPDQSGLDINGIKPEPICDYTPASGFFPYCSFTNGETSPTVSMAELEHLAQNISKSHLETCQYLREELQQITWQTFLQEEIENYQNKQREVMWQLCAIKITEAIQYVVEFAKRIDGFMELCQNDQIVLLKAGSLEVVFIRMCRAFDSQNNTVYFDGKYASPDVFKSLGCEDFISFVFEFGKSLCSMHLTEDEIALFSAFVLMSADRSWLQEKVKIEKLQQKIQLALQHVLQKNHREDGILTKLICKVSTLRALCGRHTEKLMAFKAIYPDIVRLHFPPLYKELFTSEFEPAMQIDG

[5] = Inhibition of GAL4-fused mouse LXR transcriptional activity expressed in CHOK1 cells after 2 days by luciferase reporter gene assay; format: cell-based; conditions: CHO-K1, 48 h
[6] = molecular target: T3, Peroxisome proliferator-activated receptor delta (Homo sapiens, UniProt Q03181); assay: Inhibition of GAL4-fused human PPARdelta transcriptional activity expressed in CHOK1 cells after 2 days by luciferase reporter gene assay; format: cell-based
T3 sequence (Q03181 whole entry): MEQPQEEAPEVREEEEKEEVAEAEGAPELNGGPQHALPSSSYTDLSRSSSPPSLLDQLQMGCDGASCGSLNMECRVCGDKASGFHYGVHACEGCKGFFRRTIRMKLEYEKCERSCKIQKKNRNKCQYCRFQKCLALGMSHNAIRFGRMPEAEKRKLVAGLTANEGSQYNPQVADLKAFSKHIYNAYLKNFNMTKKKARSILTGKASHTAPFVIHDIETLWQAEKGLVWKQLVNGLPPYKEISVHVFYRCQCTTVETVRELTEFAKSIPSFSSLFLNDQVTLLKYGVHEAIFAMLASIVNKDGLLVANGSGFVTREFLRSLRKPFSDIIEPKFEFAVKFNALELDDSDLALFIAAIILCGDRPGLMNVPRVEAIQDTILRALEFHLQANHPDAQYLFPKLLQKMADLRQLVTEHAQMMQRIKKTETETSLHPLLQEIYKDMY

[7] = molecular target: Cytochrome P450 3A4 (Homo sapiens, UniProt P08684); assay: Time-dependent inhibition of human CYP3A4 using midazolam as substrate; format: ADME
[8] = molecular target: Cytochrome P450 2C9 (Homo sapiens, UniProt P11712); assay: Time-dependent inhibition of human CYP2C9; format: ADME
[9] = Terminal half life in CD(SD) rat at 1 mg/kg, iv; format: ADME, organism-based; conditions: in vivo, read-out: beta t1/2 (converted)
[10] = Total body clearance in CD(SD) rat at 1 mg/kg, iv; format: ADME, organism-based; conditions: in vivo
[11] = Volume of distribution at steady state in CD(SD) rat at 1 mg/kg, iv; format: ADME, organism-based; conditions: in vivo, read-out: Vdss
[12] = Oral bioavailability in CD(SD) rat at 3 mg/kg; format: ADME, organism-based; conditions: in vivo

Sequence of Cytochrome P450 3A4 (P08684 whole entry): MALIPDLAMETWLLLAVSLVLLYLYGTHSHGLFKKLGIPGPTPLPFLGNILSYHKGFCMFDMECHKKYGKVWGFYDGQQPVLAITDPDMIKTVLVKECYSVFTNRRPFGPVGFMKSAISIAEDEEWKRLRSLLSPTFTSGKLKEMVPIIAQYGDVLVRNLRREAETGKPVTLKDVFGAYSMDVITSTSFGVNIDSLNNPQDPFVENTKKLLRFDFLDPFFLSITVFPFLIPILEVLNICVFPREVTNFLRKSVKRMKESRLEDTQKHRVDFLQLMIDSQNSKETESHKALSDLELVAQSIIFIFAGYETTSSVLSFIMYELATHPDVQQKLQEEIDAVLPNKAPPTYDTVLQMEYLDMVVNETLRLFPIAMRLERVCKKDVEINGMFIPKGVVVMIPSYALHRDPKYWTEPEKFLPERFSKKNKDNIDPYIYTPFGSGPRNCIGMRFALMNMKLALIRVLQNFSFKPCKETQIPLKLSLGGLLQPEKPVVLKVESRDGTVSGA
Sequence of Cytochrome P450 2C9 (P11712 whole entry): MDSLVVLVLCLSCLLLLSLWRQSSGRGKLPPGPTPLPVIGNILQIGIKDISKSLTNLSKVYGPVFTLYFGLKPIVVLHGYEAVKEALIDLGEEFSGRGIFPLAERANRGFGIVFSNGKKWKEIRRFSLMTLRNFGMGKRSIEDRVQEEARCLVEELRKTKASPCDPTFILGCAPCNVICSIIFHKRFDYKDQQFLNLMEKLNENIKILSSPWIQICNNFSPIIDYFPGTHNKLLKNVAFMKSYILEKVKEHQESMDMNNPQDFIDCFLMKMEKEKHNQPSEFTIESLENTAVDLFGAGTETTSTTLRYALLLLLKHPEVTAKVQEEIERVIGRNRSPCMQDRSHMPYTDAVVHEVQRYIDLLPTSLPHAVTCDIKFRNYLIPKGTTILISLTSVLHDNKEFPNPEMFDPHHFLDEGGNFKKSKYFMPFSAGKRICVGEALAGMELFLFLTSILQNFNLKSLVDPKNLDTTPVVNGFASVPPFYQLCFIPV

CC(C)(C)Cc1cc(-c2onc([C@@H](CCC(=O)[O-])CC(=O)Nc3ccc(Cl)cc3Cl)c2C2CC2)no1.[Na+]
EC50 [1]: 0.009 µM | Activity [2]: Dose-dependent effect | ED50 ([2]; C57BL/6, po): 3 mg/kg | Activity [3]: Active | EC50 [4]: > 20 µM | EC50 [5]: > 20 µM | EC50 [6]: > 20 µM | IC50 [7]: > 50 µM | IC50 [8]: > 50 µM | half-life [9]: 4.2 h | clearance [10]: 4.17 mL/min/kg | Vd [11]: 0.76 L/kg | bioavailability [12]: 72%
